Reference: ChEMBL document CHEMBL4177546, “Development of a Selective Inhibitor of Protein Arginine Deiminase 2” (J Med Chem, 2017)

What was measured:
Homo sapiens [1] = species on record: Homo sapiens; test: Selectivity ratio of Kinact/Ki for recombinant human PAD2 expressed in Escherichia coli BL21(DE3)pLysS cells to Kinact/Ki for recombinant full length N-terminal GST-tagged human PAD4 expressed in Escherichia coli Rosetta cells
Outline: (§1)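 Enzyme at 2.0 μM (PAD1, PAD2, PAD4) or 5.0 μM (PAD3) incubated at 37 °C with various inhibitor concentrations in 50 mM HEPES, 10 mM CaCl₂, 2 mM DTT, pH 7.6. Timed aliquots moved into substrate mix: 10 mM BAEE, or 10 mM BAA for PAD3. […] Selectivity ratios taken from these values.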

Homo sapiens [2] = species on record: Homo sapiens; test: Selectivity ratio of Kinact/Ki for recombinant human PAD2 expressed in Escherichia coli BL21(DE3)pLysS to Kinact/Ki for recombinant His6-tagged PAD3 (unknown origin); outline: as §1
Homo sapiens [3] = species on record: Homo sapiens; test: Selectivity ratio of Kinact/Ki for recombinant human PAD2 expressed in Escherichia coli BL21(DE3)pLysS cells to Kinact/Ki for recombinant His6-tagged PAD1 (unknown origin); outline: as §1
Homo sapiens [4] = species on record: Homo sapiens; test: Selectivity ratio of Kinact/Ki for recombinant full length N-terminal GST-tagged human PAD4 expressed in Escherichia coli Rosetta to Kinact/Ki for recombinant His6-tagged PAD3 (unknown origin); outline: as §1
Homo sapiens [5] = species on record: Homo sapiens; test: Selectivity ratio of Kinact/Ki for recombinant His6-tagged PAD1 (unknown origin) to Kinact/Ki for recombinant His6-tagged PAD3 (unknown origin); outline: as §1
[6] = molecular target: T1, Protein-arginine deiminase type-2 (Homo sapiens, UniProt Q9Y2J8); test: Binding affinity to human PAD2 expressed in HEK293T cells assessed as protein occupancy at 25 uM preincubated for 15 mins followed by ionomycin addition measured after 1 hr in presence of CaCl2 by RIBFA probe based SDS-PAGE analysis relative to control; assay type: cell-based
Outline: (§2)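 Adherent HEK293T/PAD2 cells at 80–90% confluence in HBS with 2 mM CaCl₂ at 37 °C. Inhibitor (in DMSO) added for 15 min, then ionomycin (0.5 μM final) for 1 h. Cells washed and lysed in 1% Triton X-100. Lysate (2 μg/μL) labelled with RIBFA probe (2 μM) plus 2 mM CaCl₂ for 1 h at 37 °C. Gel resolved and fluorescence scanned (~546/579 nm). PAD2 occupancy expressed relative to DMSO control.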

[7] = Safety index, ratio of compound EC50 to BB-Cl-amide EC50 for cytotoxicity against HEK293T cells; assay type: cell-based, HEK-293T; conditions: human, read-out: Ratio EC50
[8] = molecular target: T1, Protein-arginine deiminase type-2; test: Binding affinity to human PAD2 expressed in HEK293T cells assessed as protein occupancy preincubated for 15 mins followed by ionomycin addition measured after 1 hr in presence of CaCl2 by RIBFA probe based SDS-PAGE analysis; assay type: cell-based
Outline: as §2, with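 “°C.” for “°C. Gel resolved and fluorescence scanned (~546/579 nm).”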

[9] = molecular target: T1, Protein-arginine deiminase type-2; test: Binding affinity to human PAD2 expressed in HEK293T cells assessed as decrease in histone H3 citrulination incubated for 3 hrs in presence of ionomycin/CaCl2 by SDS-PAGE analysis; assay type: cell-based
Outline: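 HEK293T stably overexpressing human PAD2, 4 × 10⁵ cells in HBS, given ionomycin (10 μM), CaCl₂ (1 mM) and varying inhibitor concentrations (1% DMSO) for 3 h. Lysed with 1% Triton X-100 and sonicated at 0 °C. 1 μg protein run on SDS-PAGE, western blotted with antibodies to histone H3 and to citrullinated H3 (Cit 2,8,17), and imaged on Licor. EC50 taken from CitH3 intensity.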

[10] = molecular target: Protein-arginine deiminase type-4 (Homo sapiens) (UniProt Q9UM07); test: Ratio of Kinact to Ki for recombinant full length N-terminal GST-tagged human PAD4 expressed in Escherichia coli Rosetta cells preincubated for 10 mins followed by BAEE substrate addition measured after 15 mins by COLDER assay
Outline: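 Enzyme at 2.0 μM (PAD1, PAD2, PAD4) or 5.0 μM (PAD3) incubated at 37 °C with various inhibitor concentrations in 50 mM HEPES, 10 mM CaCl₂, 2 mM DTT, pH 7.6. Timed aliquots moved into substrate mix: 10 mM BAEE, or 10 mM BAA for PAD3. Selectivity ratios taken from these values.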

Homo sapiens [11] = species on record: Homo sapiens; test: Selectivity ratio of Kinact/Ki for recombinant full length N-terminal GST-tagged human PAD4 expressed in Escherichia coli Rosetta cells to Kinact/Ki for recombinant human PAD2 expressed in Escherichia coli BL21(DE3)pLysS cells; outline: as §1
Homo sapiens [12] = species on record: Homo sapiens; test: Selectivity ratio of Kinact/Ki for recombinant His6-tagged PAD1 (unknown origin) to Kinact/Ki for recombinant human PAD2 expressed in Escherichia coli BL21(DE3)pLysS cells; outline: as §1
Homo sapiens [13] = species on record: Homo sapiens; test: Selectivity ratio of Kinact/Ki for recombinant His6-tagged PAD3 (unknown origin) to Kinact/Ki for recombinant human PAD2 expressed in Escherichia coli BL21(DE3)pLysS cells; outline: as §1
Homo sapiens [14] = species on record: Homo sapiens; test: Selectivity ratio of Kinact/Ki for recombinant His6-tagged PAD3 (unknown origin) to Kinact/Ki for recombinant full length N-terminal GST-tagged human PAD4 expressed in Escherichia coli Rosetta cells; outline: as §1
Homo sapiens [15] = species on record: Homo sapiens; test: Selectivity ratio of Kinact/Ki for recombinant His6-tagged PAD1 (unknown origin) to Kinact/Ki for recombinant full length N-terminal GST-tagged human PAD4 expressed in Escherichia coli Rosetta cells; outline: as §1

T1 sequence (Q9Y2J8 whole entry): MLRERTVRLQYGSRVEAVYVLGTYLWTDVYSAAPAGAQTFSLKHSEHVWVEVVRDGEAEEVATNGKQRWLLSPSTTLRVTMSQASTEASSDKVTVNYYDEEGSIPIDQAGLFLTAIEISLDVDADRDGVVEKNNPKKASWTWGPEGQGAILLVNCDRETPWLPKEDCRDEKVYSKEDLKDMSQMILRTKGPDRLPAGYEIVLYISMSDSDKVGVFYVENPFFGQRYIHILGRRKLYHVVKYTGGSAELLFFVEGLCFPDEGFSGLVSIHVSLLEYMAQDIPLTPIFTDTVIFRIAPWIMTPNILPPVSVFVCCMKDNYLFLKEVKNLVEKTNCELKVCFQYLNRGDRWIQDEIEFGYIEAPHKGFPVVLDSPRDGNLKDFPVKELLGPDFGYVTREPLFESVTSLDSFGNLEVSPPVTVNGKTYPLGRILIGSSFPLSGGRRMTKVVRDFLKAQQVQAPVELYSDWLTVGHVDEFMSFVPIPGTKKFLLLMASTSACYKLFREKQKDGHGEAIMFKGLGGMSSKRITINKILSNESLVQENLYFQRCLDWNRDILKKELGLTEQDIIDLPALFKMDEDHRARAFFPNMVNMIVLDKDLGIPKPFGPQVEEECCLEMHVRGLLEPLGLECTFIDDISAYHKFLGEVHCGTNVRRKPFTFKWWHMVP
Chain of Protein-arginine deiminase type-4 (Homo sapiens) (Q9UM07 whole entry): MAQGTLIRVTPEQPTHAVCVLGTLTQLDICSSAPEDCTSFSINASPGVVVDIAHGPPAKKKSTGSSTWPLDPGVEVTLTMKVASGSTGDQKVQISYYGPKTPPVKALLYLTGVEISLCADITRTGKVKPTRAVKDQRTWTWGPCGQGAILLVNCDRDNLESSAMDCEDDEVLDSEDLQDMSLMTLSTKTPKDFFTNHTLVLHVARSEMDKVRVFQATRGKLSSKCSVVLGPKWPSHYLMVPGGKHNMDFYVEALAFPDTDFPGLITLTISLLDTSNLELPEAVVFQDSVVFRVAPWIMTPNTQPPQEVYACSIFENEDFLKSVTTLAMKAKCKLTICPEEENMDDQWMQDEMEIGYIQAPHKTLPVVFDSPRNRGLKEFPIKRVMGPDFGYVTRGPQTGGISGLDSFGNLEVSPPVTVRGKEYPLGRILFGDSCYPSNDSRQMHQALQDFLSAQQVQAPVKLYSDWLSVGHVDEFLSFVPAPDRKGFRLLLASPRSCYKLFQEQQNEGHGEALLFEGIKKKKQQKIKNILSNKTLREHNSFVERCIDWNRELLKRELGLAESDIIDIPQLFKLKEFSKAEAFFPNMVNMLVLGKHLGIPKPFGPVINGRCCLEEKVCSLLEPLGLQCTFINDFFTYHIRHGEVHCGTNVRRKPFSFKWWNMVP

## CCn1c([C@H](CCCNC(=N)CF)NC(=O)c2cccc3c2C(=O)NC3)nc2ccccc21
Homo sapiens [1]
  Selectivity ratio: 33
Homo sapiens [2]
  Selectivity ratio: 56
Homo sapiens [3]
  Selectivity ratio: 2
Homo sapiens [4]
  Selectivity ratio: 1.7
Homo sapiens [5]
  Selectivity ratio: 37

## COc1cccc2c1nc([C@H](CCCNC(=N)CF)NC(=O)c1cccc3c1C(=O)N(C1CC1)C3)n2C
Homo sapiens [2]
  Selectivity ratio: 77
[6]
  Activity: < 37%
Homo sapiens [4]
  Selectivity ratio: 3.8
Homo sapiens [5]
  Selectivity ratio: 38

## COc1ccc2c(c1)nc([C@H](CCCNC(=N)CF)NC(=O)c1cccc3c1C(=O)NC3)n2C
Homo sapiens [2]
  Selectivity ratio: 114
[6]
  Activity: > 60%
Homo sapiens [4]
  Selectivity ratio: 1.2
[7]
  selectivity ratio: > 30
Homo sapiens [5]
  Selectivity ratio: 121
[8]
  EC50: 5.9 µM
[9]
  EC50: 2.1 µM

## N=C(CF)NCCC[C@H](NC(=O)c1ccc(-c2ccccc2)cc1)c1nc2ccccc2[nH]1
[8]
  EC50: 20.6 µM
[10]
  Ratio: 3750 M⁻¹ min⁻¹

## N=C(CCl)NCCC[C@H](NC(=O)c1ccccc1C(=O)O)c1nc2ccccc2[nH]1
Homo sapiens [11]
  Selectivity ratio: 9
Homo sapiens [12]
  Selectivity ratio: 8.3
Homo sapiens [13]
  Selectivity ratio: 6.2

## CCn1c([C@H](CCCNC(=N)CF)NC(=O)c2cccc3c2C(=O)NC3)nc2c(OC)cccc21
Homo sapiens [1]
  Selectivity ratio: 32
Homo sapiens [14]
  Selectivity ratio: 1
[6]
  Activity: > 60%
[7]
  selectivity ratio: > 30
[8]
  EC50: 7.6 µM
[9]
  EC50: 2.4 µM
Homo sapiens [15]
  Selectivity ratio: 38

## CCN1Cc2cccc(C(=O)N[C@@H](CCCNC(=N)CF)c3nc4ccccc4[nH]3)c2C1=O
Homo sapiens [11]
  Selectivity ratio: 1
Homo sapiens [12]
  Selectivity ratio: 3.4
Homo sapiens [13]
  Selectivity ratio: 1

## CCN1Cc2cccc(C(=O)N[C@@H](CCCNC(=N)CF)c3nc4c(OC)cccc4n3C)c2C1=O
Homo sapiens [1]
  Selectivity ratio: 85
Homo sapiens [14]
  Selectivity ratio: 1
Homo sapiens [2]
  Selectivity ratio: 85
Homo sapiens [3]
  Selectivity ratio: 5
[6]
  Activity: < 37%
Homo sapiens [15]
  Selectivity ratio: 16

## N=C(CF)NCCC[C@H](NC(=O)c1ccccc1C(=O)O)c1nc2ccccc2[nH]1
Homo sapiens [11]
  Selectivity ratio: 16
Homo sapiens [12]
  Selectivity ratio: 11
Homo sapiens [13]
  Selectivity ratio: 4.3

## COc1ccc2[nH]c([C@H](CCCNC(=N)CCl)NC(=O)c3cccc4c3C(=O)NC4)nc2c1
Homo sapiens [1]
  Selectivity ratio: 95
Homo sapiens [2]
  Selectivity ratio: 3.5 to 114
Homo sapiens [4]
  Selectivity ratio: 2.2
Homo sapiens [5]
  Selectivity ratio: 7.3

## COc1ccc2[nH]c([C@H](CCCNC(=N)CF)NC(=O)c3cccc4c3C(=O)NC4)nc2c1
Homo sapiens [1]
  Selectivity ratio: 95
Homo sapiens [2]
  Selectivity ratio: 5.4 to 114
Homo sapiens [4]
  Selectivity ratio: 3.5
Homo sapiens [5]
  Selectivity ratio: 13

## CCOc1cccc2c1nc([C@H](CCCNC(=N)CF)NC(=O)c1cccc3c1C(=O)NC3)n2C
Homo sapiens [1]
  Selectivity ratio: 95
Homo sapiens [14]
  Selectivity ratio: 1.2
Homo sapiens [2]
  Selectivity ratio: 79
[6]
  Activity: > 60%
[7]
  selectivity ratio: > 30
[8]
  EC50: 8.3 µM
[9]
  EC50: 2.7 µM
Homo sapiens [15]
  Selectivity ratio: 65

## CCn1c([C@H](CCCNC(=N)CCl)NC(=O)c2ccccc2C(=O)O)nc2ccccc21
Homo sapiens [2]
  Selectivity ratio: 1.6
Homo sapiens [4]
  Selectivity ratio: 1.2
Homo sapiens [5]
  Selectivity ratio: 4.3

## N=C(CCl)NCCC[C@H](NC(=O)c1cccc2c1C(=O)NC2)c1nc2ccccc2[nH]1
Homo sapiens [2]
  Selectivity ratio: 2.3
Homo sapiens [4]
  Selectivity ratio: 2.1
Homo sapiens [5]
  Selectivity ratio: 6.5

## COc1cccc2c1nc([C@H](CCCNC(=N)CF)NC(=O)c1cccc3c1C(=O)NC3)n2C
Homo sapiens [1]
  Selectivity ratio: 15
Homo sapiens [2]
  Selectivity ratio: 47
Homo sapiens [3]
  Selectivity ratio: 1.6
[6]
  Activity: > 60%
Homo sapiens [4]
  Selectivity ratio: 3.2
[7]
  selectivity ratio: > 30
Homo sapiens [5]
  Selectivity ratio: 29
[8]
  EC50: 9.5 µM
[9]
  EC50: 0.4 µM

## COc1cccc2c1nc([C@H](CCCNC(=N)CF)NC(=O)c1cccc3c1C(=O)N(C(C)C)C3)n2C
Homo sapiens [2]
  Selectivity ratio: 58
[6]
  Activity: < 37%
Homo sapiens [4]
  Selectivity ratio: 2.6
Homo sapiens [5]
  Selectivity ratio: 32

## CCN1Cc2cccc(C(=O)N[C@@H](CCCNC(=N)CF)c3nc4ccccc4n3CC)c2C1=O
Homo sapiens [1]
  Selectivity ratio: 33
Homo sapiens [14]
  Selectivity ratio: 1
Homo sapiens [3]
  Selectivity ratio: 2
Homo sapiens [15]
  Selectivity ratio: 19

## CCN1Cc2cccc(C(=O)N[C@@H](CCCNC(=N)CCl)c3nc4ccccc4n3C)c2C1=O
Homo sapiens [2]
  Selectivity ratio: 19
Homo sapiens [4]
  Selectivity ratio: 1.2
Homo sapiens [5]
  Selectivity ratio: 21

## COc1cccc2c1nc([C@H](CCCNC(=N)CF)NC(=O)c1cccc3c1C(=O)N(C)C3)n2C
Homo sapiens [2]
  Selectivity ratio: 106
[6]
  Activity: < 37%
Homo sapiens [4]
  Selectivity ratio: 1.1
Homo sapiens [5]
  Selectivity ratio: 30
